Test results as given in PMC4710169 (Biomedical chromatography : BMC, 2014).
One block for each molecule: values may come before it.

How the values were obtained:
[1] = Freeze–thaw stability; type: in vitro ADME
How it was run: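 Samples at 324 and 3240 ng/mL, run in triplicate. Each cycle was 24 h at −20°C, then unassisted thawing at room temperature, then refreezing; three cycles in total. Samples then extracted with methanol (0.04% formic acid) on ice and analysed by reversed-phase HPLC-DAD at 295 nm. Final concentration expressed as percent of initial.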

[2] = Short- and long-term stability in mouse plasma; type: in vitro ADME; conditions: for compound remaining intact in mouse plasma: 4°C
How it was run: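 Mouse plasma spiked at 324 and 3240 ng/mL, analysed in duplicate. Short-term storage at 37°C (2, 4, 6, 8, 12, 24 h) or 4°C (4, 8, 12, 24 h); long-term storage at −80°C for 2–8 weeks. Samples then methanol-extracted and analysed by HPLC-DAD. Results given as percent of freshly prepared samples.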

[3] = Bench-top stability in mouse plasma and tissue homogenates at 25°C; type: in vitro ADME; conditions: plasma and most tissue homogenates except for liver
[4] = Homogenization stability in mouse tissues; type: in vitro ADME; conditions: homogenized
How it was run: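 Compound at 324 and 3240 ng/mL injected into equal weights of blank mouse tissue, kept inside the organ. Tissue homogenized in two volumes (v/w) PBS on ice, extracted at once by methanol precipitation and analysed immediately. Analysis by C18 HPLC-DAD at 295 nm. Recovery given as percent of initial concentration.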

[5] = Stock solution stability at room temperature; type: physicochemical; conditions: room temperature (25°C), 24 h; 324 and 3240 ng/mL
How it was run: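 Stock solutions of analyte and internal standard, at 324 and 3240 ng/mL, tested fresh and after storage at 25°C. Tested at 6, 12 and 24 h after preparation, using the same extraction and C18 HPLC-DAD (295 nm) procedure.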

[6] = Nonspecific binding to container surface; type: physicochemical, mouse
How it was run: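 Sequential transfer test. Plasma or tissue homogenate spiked at 324 or 3240 ng/mL was poured, without a pipette, through four identical clean tubes in turn. Solution stood 5–20 min at room temperature in each donor tube for adsorption. 100 μL taken from each tube and measured by the same extraction and HPLC-DAD method.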

[7] = tested on: mouse plasma proteins; assay: Plasma protein binding by micro-ultrafiltration; type: in vitro ADME; conditions: 37°C, 1 h
How it was run: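 Mouse plasma spiked at 324 and 3240 ng/mL and held at 37°C for 1 h; PBS used as control matrix. Micro-ultrafiltration by centrifugation at 2000g until dry. Filtrate (free, F) and unfiltered solution (total, T) each assayed in triplicate by HPLC, and filter-bound amount (X) also measured. Percent bound = [(T−F−X)/T]×100.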

[8] = tested on: hepatic microsomal S9 fractions from CD2F1 mice; assay: S9 metabolism in vitro; type: in vitro ADME; conditions: mouse S9, 60 min incubation, 37°C
How it was run: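 Hepatic S9 fraction from CD2F1 mice, containing phase I and II enzymes and cofactors, incubated with compound. Compound added as a 3240 ng/mL DMSO solution (not final concentration) into cold 100 mM Tris, pH 7.4. Duplicate portions taken at 0, 15, 30, 45 and 60 min and analysed for intact compound by HPLC, against a no-S9 control.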

[9] = type: in vivo, female nu/nu mice
How it was run: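 Nude mice carrying subcutaneous MIAPaCa-2 xenografts (1 × 10^7 cells, left inguinal) were dosed once with 40 mg/kg i.p. when tumours reached 100 mg, n=3 per group. Vehicle was PEG400–EtOH–saline (57.1:14.3:28.6). Retro-orbital plasma and necropsy tissues taken at 0–24 h. Urine and feces collected over 24 h in metabolic cages. Tissues homogenized in PBS, methanol-extracted and measured by HPLC-DAD.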

[10] = tested on: pancreatic cancer cells; conditions: ref: our previous studies; cited from earlier work
[11] = tested on: tumor growth; conditions: 40 mg/kg intraperitoneal; ref: our previous studies; cited from earlier work
[12] = female, nu/nu, mouse, plasma, intraperitoneal, 40 mg/kg

percentage of remaining concentration after three freeze–thaw cycles ([1]; 324 ng/mL): 98.24 ± 0.69% | percentage of remaining concentration after three freeze–thaw cycles ([1]; 3240 ng/mL): 97.44 ± 1.53% | compound remaining intact in mouse plasma ([2]; 24 h, 324 ng/mL): 95.9% | compound remaining intact in mouse plasma ([2]; 24 h, 3240 ng/mL): 94.3% | compound remaining in mouse plasma ([2]; 37°C, 24 h, both 324 and 3240 ng/mL): more than 77% | compound remaining in mouse plasma ([2]; −80°C, 8 weeks, 324 ng/mL): 95.7% | compound remaining in mouse plasma ([2]; −80°C, 8 weeks, 3240 ng/mL): 98.7% | bench-top stability [3]: relatively stable | recovery at 324 ng/mL ([4]; blank brain tissue): 91.3 ± 0.98% | recovery at 3240 ng/mL ([4]; blank brain tissue): 101 ± 1.45% | recovery at 324 ng/mL ([4]; blank heart tissue): 81.8 ± 4.47% | recovery at 3240 ng/mL ([4]; blank heart tissue): 86.6 ± 1.39% | recovery at 324 ng/mL ([4]; blank kidney tissue): 82.5 ± 2.6% | recovery at 3240 ng/mL ([4]; blank kidney tissue): 87.8 ± 1.36% | recovery at 324 ng/mL ([4]; blank liver tissue): 86.7 ± 1.36% | recovery at 3240 ng/mL ([4]; blank liver tissue): 89.22 ± 0.77% | recovery at 324 ng/mL ([4]; blank lung tissue): 89 ± 1.57% | recovery at 3240 ng/mL ([4]; blank lung tissue): 93.3 ± 1.02% | recovery at 324 ng/mL ([4]; blank muscle tissue): 97.18 ± 0.9% | recovery at 3240 ng/mL ([4]; blank muscle tissue): 97.5 ± 1.47% | recovery at 324 ng/mL ([4]; blank spleen tissue): 93 ± 5.2% | recovery at 3240 ng/mL ([4]; blank spleen tissue): 99.7 ± 1.15% | recovery at 324 ng/mL ([4]; blank tumor tissue): 99.61 ± 0.79% | recovery at 3240 ng/mL ([4]; blank tumor tissue): 99.12 ± 0.19% | stock solution stability [5]: unchanged | Recovery (%) ± SD (%), nonspecific binding ([6]; Brain, 324 ng/mL): 96.29 ± 2.54% | Recovery (%) ± SD (%), nonspecific binding ([6]; Brain, 3240 ng/mL): 100.58 ± 0.81% | Recovery (%) ± SD (%), nonspecific binding ([6]; Heart, 324 ng/mL): 100.41 ± 0.27% | Recovery (%) ± SD (%), nonspecific binding ([6]; Heart, 3240 ng/mL): 98.82 ± 0.38% | Recovery (%) ± SD (%), nonspecific binding ([6]; Kidney, 324 ng/mL): 99.88 ± 3.11% | Recovery (%) ± SD (%), nonspecific binding ([6]; Kidney, 3240 ng/mL): 97.13 ± 1.04% | Recovery (%) ± SD (%), nonspecific binding ([6]; Liver, 324 ng/mL): 104.91 ± 6.65% | Recovery (%) ± SD (%), nonspecific binding ([6]; Liver, 3240 ng/mL): 99.69 ± 1.38% | Recovery (%) ± SD (%), nonspecific binding ([6]; Lungs, 324 ng/mL): 96.64 ± 2.24% | Recovery (%) ± SD (%), nonspecific binding ([6]; Lungs, 3240 ng/mL): 99.99 ± 0.21% | Recovery (%) ± SD (%), nonspecific binding ([6]; Muscle, 324 ng/mL): 101.12 ± 2.33% | Recovery (%) ± SD (%), nonspecific binding ([6]; Muscle, 3240 ng/mL): 99.19 ± 1.01% | Recovery (%) ± SD (%), nonspecific binding ([6]; Plasma, 324 ng/mL): 98.95 ± 1.49% | Recovery (%) ± SD (%), nonspecific binding ([6]; Plasma, 3240 ng/mL): 100.49 ± 0.04% | Recovery (%) ± SD (%), nonspecific binding ([6]; Spleen, 324 ng/mL): 99.54 ± 2.10% | Recovery (%) ± SD (%), nonspecific binding ([6]; Spleen, 3240 ng/mL): 99.99 ± 0.22% | Recovery (%) ± SD (%), nonspecific binding ([6]; Tumor, 324 ng/mL): 96.84 ± 2.30% | Recovery (%) ± SD (%), nonspecific binding ([6]; Tumor, 3240 ng/mL): 99.20 ± 0.57% | bound to proteins in mouse plasma ([7]; 324 ng/mL): 57.23% | bound to proteins in mouse plasma ([7]; 3240 ng/mL): 62.61% | compound metabolized by phase II components [8]: 18.8% | concentration in plasma ([9]; 40 mg/kg i.p. single dose, 6 h): undetectable | detection in tumor tissue ([9]; 40 mg/kg i.p., 24 h after administration, low concentrations): could be detected | excretion of parent compound in urine and feces ([9]; 40 mg/kg i.p., 24 h collection, data not shown): minimally excreted | half-life in plasma ([9]; 40 mg/kg i.p., tumor-bearing nude mice): short half-life | concentration at 10 min [9, 12]: ~3 µg/mL | concentration at 4 h [9, 12]: 0.2 µg/mL
SMILES: COc1ccc2[nH]c3c(-c4cccc5ccccc45)nccc3c2c1 [SP-141, 6-methoxy-1-(naphthalen-1-yl)-9H-pyrido[3,4-b]indole]
order of highest overall concentrations in tissues ([9]; 40 mg/kg i.p. single dose): spleen > lungs > liver > kidney > brain > tumor > muscle > heart | effective level against pancreatic cancer cells in vitro [10]: submicromolar | effect on tumor growth in vivo [11]: suppresses the tumor growth | host toxicity in vivo [11]: no significant host toxicity

stock solution stability [5]: unchanged
SMILES: COc1ccc2c(c1)[nH]c1c(-c3ccc4ccccc4c3)nccc12 [SP-157, 7-methoxy-1-(naphthalen-2-yl)-9H-pyrido[3,4-b]indole, reference compound]
